The nature of experiment [1]: reducers of endogenous Her2 protein level, primary screen, SKBR3 breast tumor cells, AlphaScreen, ATP viability (AID 461;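 active means Her2 level under about 52% in both replicate screens, with viability over 70% of control, limit read from the data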;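 on Her2 level: lower value means less Her2 protein in the cells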;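 on viability: percent of carrier control wells set as 100% viability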). The settings on record: 18-24 h, measured here: SKBR3 viability, ATP luminescence, at 10 µM. (Alpha assays give light when donor and acceptor beads are brought close together.)
Experiment [2] concerns the target Receptor tyrosine-protein kinase erbB-2 (Homo sapiens) (UniProt P04626). The description is as above. The following applies: 18-24 h, at 10 µM, stronger effect = lower value.
Experiment [3] in a line: SK-BR-3 cell growth inhibitors, pilot screen, 24 h, human (AID 572;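 active means viability at or below 10% of carrier control in both of two separate runs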;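 further: compound exposure lasted between 18 and 24 h rather than exactly 24 h; 100% = carrier-treated control wells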). The settings on record: SK-BR-3 viability, CellTiter-Glo luminescence, at 10 µM, stronger effect = lower value.
Experiment [4] can be described thus: HUVEC growth inhibition – cell-based, human, primary screen (AID 575;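 active means viability at or below 30% in both replicate assays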;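 further: 100% = median of untreated cell wells with 0.1% DMSO on each plate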). The settings on record: HUVEC proliferation, CellTiter-Glo luminescence, 72 h; at 10 µM; stronger effect = lower value. The method in brief: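 Test system: primary human umbilical vein endothelial cells; medium: endothelial basal medium with 2% FBS plus growth supplements; dosing: 10 µM compound only; times: 72 h treatment at 37 °C; signal: CTG luminescence; read-out: % viability relative to median vehicle-well signal on each plate; control set: vehicle and MePR control wells; plate: 384-well, collagen-coated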
On the technique in general: Cellular ATP, detected with luciferase, serves as a proxy for viable cell number.

Experiment [5] in a line: growth inhibitors of H69AR lung tumor, primary screen, human, duplicate replicates (AID 580).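 Further: 100% = mean luminescence of untreated wells and 0% = no signal.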 The following applies: H69AR lung tumor cells viability, ATP luminescence, 72 h; at 10 µM; stronger effect = lower value.
Experiment [6] is described as follows: reversal of MRP1-mediated doxorubicin resistance, pilot screen, H69AR cells, doxorubicin co-treatment (AID 601;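 active means viability loss from added drug above about 55%, and viability with drug at most 40%, in both replicates, limit read from the data, passing the limit was not always enough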). The following applies: CellTiter-Glo, 72 h, at 10 µM; for differential viability (reversal): stronger effect = higher value.
Experiment [7] can be described thus: 384-well plate pilot, post-Golgi transport modulator project, inhibition of yeast transport mutant growth (AID 636; in the data active means inhibition above about 31%). The following applies: absorbance 615 nm, about 18 h, stronger effect = higher value.
Experiment [8] is described as follows: growth suppression of yeast trafficking mutant, preliminary HTS, modulators of trafficking downstream of Golgi apparatus project, 1536-format plate, OD 615 nm (AID 637; in the data active means inhibition above about 30%). The settings on record: yeast transport mutant growth, absorbance 615 nm, 18 h; stronger effect = higher value.
[9] abbreviates: H69AR cells + 2 uM doxorubicin, measured here: viability with 2 uM doxorubicin, stronger effect = lower value.
The mark [10] stands for this setting: H69AR cells, compound alone cytotoxicity.

Activity calls are given as the source filed them.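 How the source made its calls, unless noted: active means viability at or under a set limit in both replicates, limit being median viability minus 3 SD (cut at about 48% in these data, passing the limit was not always enough); inconclusive means at or under the limit in just one replicate; inactive means at or above the limit in both replicates.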

Chain of Receptor tyrosine-protein kinase erbB-2 (Homo sapiens) (P04626 whole entry, looked up): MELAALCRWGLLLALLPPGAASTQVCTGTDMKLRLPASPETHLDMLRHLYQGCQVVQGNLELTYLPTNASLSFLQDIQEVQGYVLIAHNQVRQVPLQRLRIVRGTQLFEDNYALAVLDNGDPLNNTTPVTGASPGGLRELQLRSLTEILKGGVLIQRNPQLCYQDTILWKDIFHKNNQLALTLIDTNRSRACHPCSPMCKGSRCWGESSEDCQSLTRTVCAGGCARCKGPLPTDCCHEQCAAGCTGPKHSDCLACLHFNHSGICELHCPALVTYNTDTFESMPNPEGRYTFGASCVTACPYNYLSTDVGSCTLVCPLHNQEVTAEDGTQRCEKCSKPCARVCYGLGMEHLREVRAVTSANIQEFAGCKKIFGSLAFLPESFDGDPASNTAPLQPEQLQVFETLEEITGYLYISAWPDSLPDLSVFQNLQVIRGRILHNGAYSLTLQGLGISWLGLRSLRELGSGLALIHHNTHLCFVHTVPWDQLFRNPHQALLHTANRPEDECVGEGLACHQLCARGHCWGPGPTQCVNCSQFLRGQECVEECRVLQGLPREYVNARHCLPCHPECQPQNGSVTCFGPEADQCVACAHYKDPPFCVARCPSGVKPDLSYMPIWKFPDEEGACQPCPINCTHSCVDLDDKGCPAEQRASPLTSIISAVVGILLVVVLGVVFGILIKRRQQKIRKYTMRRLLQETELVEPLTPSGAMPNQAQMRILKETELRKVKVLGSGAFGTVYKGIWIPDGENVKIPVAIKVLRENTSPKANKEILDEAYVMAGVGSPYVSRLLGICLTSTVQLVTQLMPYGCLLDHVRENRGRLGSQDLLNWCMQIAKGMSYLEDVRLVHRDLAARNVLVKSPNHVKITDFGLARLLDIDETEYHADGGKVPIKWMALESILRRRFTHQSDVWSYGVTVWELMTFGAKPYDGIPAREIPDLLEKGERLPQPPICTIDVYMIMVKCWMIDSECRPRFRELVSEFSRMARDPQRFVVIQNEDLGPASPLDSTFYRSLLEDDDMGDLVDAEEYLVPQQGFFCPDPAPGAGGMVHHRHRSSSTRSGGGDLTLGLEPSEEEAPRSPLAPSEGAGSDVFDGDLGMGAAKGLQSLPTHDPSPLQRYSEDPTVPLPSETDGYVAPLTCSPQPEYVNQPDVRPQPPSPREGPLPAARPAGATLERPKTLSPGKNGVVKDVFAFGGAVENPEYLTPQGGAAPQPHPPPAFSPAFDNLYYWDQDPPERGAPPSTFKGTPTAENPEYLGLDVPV

A word on the viability: it is a read-out of living cells in per cent, often relative to untreated cells. By inhibition is commonly meant the relative decrease from the control value, in per cent. For the molecule `COC(=O)c1cnn2c(C(F)(F)F)cc(-c3ccco3)nc12`, the viability is 99% in experiment [1]; 99% (inactive) in experiment [3]; 79.9% (inactive) in experiment [4]; 64.8% (inactive) in experiment [5]; 76.5% in experiment [6] (setting [9]); 64.8% in experiment [6] (setting [10]). For the same molecule, the Her2 level in experiment [2] is 80% (inactive). For the same molecule, the differential viability (reversal) in experiment [6] (H69AR cells + 2 uM doxorubicin) was -11.7% (inactive). Moreover, the inhibition in experiment [7] is -4.61% (inactive); in experiment [8] it was 0.82% (inactive).
With `Oc1ccc2[nH]cnc2c1CN1CCCCC1`, the viability in experiment [1] was 113%; in experiment [3] it was 113% (inactive); in experiment [4] it was 107% (inactive); in experiment [5], 99.7% (inactive); in experiment [6] (setting [9]), 92.5%; in experiment [6] (setting [10]), 99.7%. The Her2 level in experiment [2] is 110% (inactive). The differential viability (reversal) in experiment [6] (H69AR cells + 2 uM doxorubicin) is 7.21% (inactive). Besides, the inhibition in experiment [7] was -5.39% (inactive); in experiment [8] it was 3.28% (inactive).
In the case of `COc1ccccc1N1CCN(c2nc3ccccc3nc2C(C#N)C(=O)OC(C)C)CC1` (stereo not given), the viability in experiment [1] is 77%; in experiment [3], 77% (inactive); in experiment [4], 71.6% (inactive); in experiment [5], 80.3% (inactive); in experiment [6] (setting [9]), 77.2%; in experiment [6] (setting [10]) it was 80.3%. Further, the Her2 level in experiment [2] was 112% (inactive). The differential viability (reversal) in experiment [6] (H69AR cells + 2 uM doxorubicin) was 3.12% (inactive). Besides, the inhibition in experiment [7] is 1.58% (inactive); in experiment [8], -1.82% (inactive).
As to `O=C(NC1CCCCC1)N(Cc1ccccc1)Cc1ccco1`, the viability in experiment [1] is 94.5%; in experiment [3], 94.5% (inactive); in experiment [4], 101% (inactive); in experiment [5], 100% (inactive); in experiment [6] (setting [9]), 97.3%; in experiment [6] (setting [10]), 100%. Also, in experiment [2], the Her2 level was 98% (inactive). In experiment [6] (H69AR cells + 2 uM doxorubicin), the differential viability (reversal) is 3.09% (inactive). Further, the inhibition in experiment [7] is 0.54% (inactive); in experiment [8], -3.11% (inactive).
Turning to `O=C1CSC(c2cn(-c3ccccc3)nc2-c2ccccc2)N1Cc1ccco1` (stereo not given), the viability in experiment [1] was 97%; in experiment [3], 97% (inactive); in experiment [4] it was 63.1% (inactive); in experiment [5], 88.3% (inactive); in experiment [6] (setting [9]) it was 70.6%; in experiment [6] (setting [10]) it was 88.3%. In addition, the Her2 level in experiment [2] was 110% (inactive). In experiment [6] (H69AR cells + 2 uM doxorubicin), the differential viability (reversal) was 17.7% (inactive). Moreover, the inhibition in experiment [7] was 0.92% (inactive); in experiment [8], 3.55% (inactive).
`COc1ccc(OC)c(C(=O)c2coc3ccc(O)c(CN4CCOCC4)c23)c1`: the viability in experiment [1] was 95.5%; in experiment [3] it was 95.5% (inactive); in experiment [4], 97.8% (inactive); in experiment [5] it was 90.1% (inactive); in experiment [6] (setting [9]) it was 94.1%; in experiment [6] (setting [10]) it was 90.1%. Further, the Her2 level in experiment [2] is 78% (inactive). Also, the differential viability (reversal) in experiment [6] (H69AR cells + 2 uM doxorubicin) was -4.02% (inactive). Further, the inhibition in experiment [7] is -5.07% (inactive); in experiment [8] it was -8.73% (inactive).
On to `FC(F)(F)c1cccc(N2CCN(Cc3cccnc3)CC2)c1`, for which the viability in experiment [1] was 90.5%; in experiment [3], 90.5% (inactive); in experiment [4], 101% (inactive); in experiment [5], 110% (inactive); in experiment [6] (setting [9]) it was 84.9%; in experiment [6] (setting [10]) it was 110%. Also, the Her2 level in experiment [2] was 99.5% (inactive). Besides, in experiment [6] (H69AR cells + 2 uM doxorubicin), the differential viability (reversal) is 25.3% (inactive). Besides, the figures for the inhibition in experiment [7] and in experiment [8] were -0.4% (inactive) and -1.61% (inactive), respectively.
For the molecule `O=c1c2c3c(sc2n2cnnc2n1CCc1ccccc1)CCCC3`, the viability is 96.5% in experiment [1]; 96.5% (inactive) in experiment [3]; 57.7% (inactive) in experiment [4]; 77.1% (inactive) in experiment [5]; 68.1% in experiment [6] (setting [9]); 77.1% in experiment [6] (setting [10]). Besides, the Her2 level in experiment [2] was 78.5% (inactive). Besides, the differential viability (reversal) in experiment [6] (H69AR cells + 2 uM doxorubicin) was 8.96% (inactive). For the same molecule, the inhibition was -3.47% (inactive) in experiment [7] and 6.45% (inactive) in experiment [8].
As to `C=CCSC1=C(C#N)C(c2ccccc2OCC)CC(=O)N1` (stereo not given), the viability in experiment [1] is 94%; in experiment [3], 94% (inactive); in experiment [4], 88.3% (inactive); in experiment [5] it was 95.3% (inactive); in experiment [6] (setting [9]) it was 91.8%; in experiment [6] (setting [10]), 95.3%. Also, the Her2 level in experiment [2] is 81% (inactive). Moreover, in experiment [6] (H69AR cells + 2 uM doxorubicin), the differential viability (reversal) is 3.58% (inactive). In addition, the inhibition in experiment [7] is -5.39% (inactive); in experiment [8], 0.5% (inactive).
`CCN(CC)CCCNC(=O)c1nn(-c2ccc(OC)cc2OC)c(=O)c2ccccc12`: the viability was 97% in experiment [1]; 97% (inactive) in experiment [3]; 72.3% (inactive) in experiment [4]; 96.1% (inactive) in experiment [5]; 97% in experiment [6] (setting [9]); 96.1% in experiment [6] (setting [10]). For the same molecule, the Her2 level in experiment [2] was 103% (inactive). In addition, in experiment [6] (H69AR cells + 2 uM doxorubicin), the differential viability (reversal) was -0.935% (inactive). Moreover, the values for the inhibition in experiment [7] and in experiment [8] were -2.57% (inactive) and -7.46% (inactive), respectively.
Turning to `CCOc1ccc2[nH]c(=O)c(CN(CCOC)C(=O)N3CCOCC3)cc2c1`, the viability is 97% in experiment [1]; 97% (inactive) in experiment [3]; 102% (inactive) in experiment [4]; 92.1% (inactive) in experiment [5]; 101% in experiment [6] (setting [9]); 92.1% in experiment [6] (setting [10]). The Her2 level in experiment [2] is 90% (inactive). In experiment [6] (H69AR cells + 2 uM doxorubicin), the differential viability (reversal) was -8.59% (inactive). For the same molecule, the inhibition in experiment [7] was -3.33% (inactive); in experiment [8], 4.59% (inactive).
For `O=C1CC(Cc2ccccc2)C(=O)N1CCCn1ccnc1` (stereo not given), the viability in experiment [1] was 101%; in experiment [3] it was 101% (inactive); in experiment [4], 103% (inactive); in experiment [5], 92.2% (inactive); in experiment [6] (setting [9]) it was 84%; in experiment [6] (setting [10]), 92.2%. For the same molecule, the Her2 level in experiment [2] was 102% (inactive). Besides, the differential viability (reversal) in experiment [6] (H69AR cells + 2 uM doxorubicin) is 8.18% (inactive). Besides, the results for the inhibition in experiment [7] and in experiment [8] were -3.85% (inactive) and -0.5% (inactive), respectively.
For `CC(=O)Nc1c(C(=O)C2CC2)oc2ccccc12`, the viability in experiment [1] was 102%; in experiment [3], 102% (inactive); in experiment [4] it was 96.9% (inactive); in experiment [5], 90.2% (inactive); in experiment [6] (setting [9]), 82.5%; in experiment [6] (setting [10]), 90.2%. Besides, in experiment [2], the Her2 level was 124% (inactive). Further, in experiment [6] (H69AR cells + 2 uM doxorubicin), the differential viability (reversal) was 7.75% (inactive). Also, the inhibition is -5.33% (inactive) in experiment [7] and -5.4% (inactive) in experiment [8].
As to `CCOc1cc(N2CCOCC2)c(OCC)cc1NC(=O)COC(=O)CCc1c[nH]c2ccccc12`, the viability in experiment [1] is 97.5%; in experiment [3], 97.5% (inactive); in experiment [4] it was 105% (inactive); in experiment [5] it was 99.4% (inactive); in experiment [6] (setting [9]), 94.8%; in experiment [6] (setting [10]), 99.4%. Further, the Her2 level in experiment [2] is 98.5% (inactive). Further, the differential viability (reversal) in experiment [6] (H69AR cells + 2 uM doxorubicin) was 4.66% (inactive). Besides, the inhibition in experiment [7] is -8.38% (inactive); in experiment [8], -8.83% (inactive).
Take `CCOC(=O)N1CCN(C(=O)c2ccc3c(SCC(=O)O)c4c(nc3c2)CCCC4)CC1`: the viability is 95.5% in experiment [1]; 95.5% (inactive) in experiment [3]; 93.8% (inactive) in experiment [4]; 100% (inactive) in experiment [5]; 93.9% in experiment [6] (setting [9]); 100% in experiment [6] (setting [10]). Further, the Her2 level in experiment [2] was 92.5% (inactive). Further, the differential viability (reversal) in experiment [6] (H69AR cells + 2 uM doxorubicin) is 6.52% (inactive). Moreover, the inhibition in experiment [7] was 0.13% (inactive); in experiment [8], 22.3% (inactive).

The values are drawn from PubChem BioAssay.
